Data set [1] deals with Hepatitis C virus. Kind of data set: Antiviral activity against HCV Con1 infected in human HuH7 cells assessed as inhibition of viral replication after 24 hrs by replicon assay in presence of 10% fetal bovine serum. Type of data set: functional, organism-based, Hepacivirus hominis. Conditions: Con1, Huh-7, 24 h. The gist of the method: (§1)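 Huh-7 cells stably carrying a bicistronic replicon (1b con1 or 2a JFH) seeded at 20000 cells/well and held 24 h at 37 °C/5% CO2 in DMEM with 10% FBS or 50% NHS. Compound added in DMSO (1% final) for a further 24 h. Cells fixed and permeabilized. Replicon RNA quantified by in situ hybridization of a radiolabeled neomycin-resistance probe (50 °C, 18 h), followed by RNase A treatment.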
In general terms: A replicon is a self-replicating genome or part of one, used to study replication in cells.

A short description of data set [2]: Drug level in Sprague-Dawley rat liver at 5 mg/kg, po after 4 hrs by LC/MS analysis. Type of data set: ADME, organism-based. On the set-up: dose 5 mg/kg, route oral. The following applies: read-out: Drug uptake. In a few lines: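 Rats given a single oral dose as a PEG400 solution (2.0 mL/kg). Liver collected at the terminal time point and homogenized in buffer. Drug extracted liquid-liquid and quantified by LC/MS against standards and QCs.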

In data set [3] the test system is Hepatitis C virus. In words: Antiviral activity against HCV Con1 infected in human HuH7 cells assessed as inhibition of viral replication after 24 hrs by replicon assay in presence of 50% normal human serum. The class given is functional, organism-based, Hepacivirus hominis. Conditions: Con1, Huh-7, 24 h. The gist of the method:
as §1

A short description of data set [4]: Inhibition of HCV1b BK full length NS3/4A protease expressed in Escherichia coli after 1 hr by time-resolved fluorescence assay. Also noted: species or system Hepatitis C virus (isolate BK). In a few lines:
(§2)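 Full-length NS3/4A (1b BK or 2a JFH) purified from E. coli. TRF peptide substrate added at 100 nM final. Reaction run 1 h at RT, then quenched with 500 mM MES pH 5.5. Read at ex 340/em 615 nm with 400 μs delay. Ki from a four-parameter fit.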

The nature of data set [5]: Inhibition of HCV JFH-1 full length NS3/4A protease expressed in Escherichia coli after 1 hr by time-resolved fluorescence assay. On the set-up: species or system Hepatitis C virus JFH-1. In a few lines:
as §2

The subject of data set [6] is Hepatitis C virus. Kind of data set: Antiviral activity against HCV JFH-1 infected in human HuH7 cells assessed as inhibition of viral replication after 24 hrs by replicon assay in presence of 10% fetal bovine serum. Type of data set: functional, organism-based, Hepacivirus hominis. Conditions: JFH-1, Huh-7, 24 h. The gist of the method:
as §1

Data set [7] can be described thus: AUC in chimpanzee at 10 mg/kg, po by LC/MS analysis. Type of data set: ADME, organism-based, Pan troglodytes. Also noted: dose 10 mg/kg, route oral. The following applies: plasma. In a few lines: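 Two chimpanzees dosed orally by voluntary ingestion in a chocolate milk vehicle (0.67 mL/kg). Blood sampled at multiple times up to 24 h. Plasma analysed by liquid-liquid extraction and LC/MS against standards and QCs. Pharmacokinetic parameters calculated from the concentration data.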

Data set [8] is described as follows: Drug level in monkey liver at 5 mg/kg, po after 2 hrs by LC/MS analysis. Type of data set: ADME, organism-based, Macaca mulatta. On the set-up: dose 5 mg/kg, route oral. Conditions: rhesus monkey, read-out: Drug uptake.
The nature of data set [9]: Drug level in Beagle dog liver at 5 mg/kg, po after 24 hrs by LC/MS analysis. The following applies: read-out: Drug uptake. The class given is ADME, organism-based, Canis lupus familiaris. Also noted: dose 5 mg/kg, route oral.
A short description of data set [10]: AUC in Beagle dog at 5 mg/kg, po by LC/MS analysis. Type of data set: ADME, organism-based, Canis lupus familiaris. On the set-up: dose 5 mg/kg, route oral. Conditions: plasma.
Data set [11] can be described thus: AUC in monkey at 5 mg/kg, po by LC/MS analysis. Conditions: rhesus monkey, plasma. On the set-up: dose 5 mg/kg, route oral. The class given is ADME, organism-based, Macaca mulatta.
Data set [12] can be described thus: Drug level in Sprague-Dawley rat liver at 5 mg/kg, po after 24 hrs by LC/MS analysis. The class given is ADME, organism-based. On the set-up: dose 5 mg/kg, route oral. Conditions: read-out: Drug uptake. The gist of the method: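 Single oral dose given as a PEG400 solution (2.0 mL/kg). Liver was collected at the terminal time point, homogenized in buffer, and processed by liquid-liquid extraction. Drug was quantified by LC/MS against standards and QCs.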

Data set [13] can be described thus: Drug level in Beagle dog liver at 5 mg/kg, po after 2 hrs by LC/MS analysis. The class given is ADME, organism-based, Canis lupus familiaris. On the set-up: dose 5 mg/kg, route oral. Conditions: read-out: Drug uptake.

SMILES strings stand for the structures.

For `C=C[C@@H]1C[C@]1(NC(=O)[C@@H]1C[C@@H]2CN1C(=O)[C@H](C(C)C)NC(=O)OCCC/C=C/c1cccc3c1CN(C3)C(=O)O2)C(=O)NS(=O)(=O)C1CC1`, the IC50 in data set [1] was 12 nM; in data set [3], 28 nM. Moreover, the concentration at 4 h in [2] was 440 nM. The compound also showed a Ki in data set [4] of 0.04 nM.
`CC[C@@H]1C[C@]1(NC(=O)[C@@H]1C[C@@H]2CN1C(=O)[C@H](C(C)(C)C)NC(=O)OCCCCCc1cccc3c1CN(C3)C(=O)O2)C(=O)NS(=O)(=O)C1CC1`: the IC50 came out at 10 nM in [1], 35 nM in data set [3] and 140 nM in [6]. Further, in data set [2], the concentration at 4 h turned out to be 10700 nM. Besides, the Ki in data set [5] came out at 4 nM; in data set [4] it was 0.18 nM.
Turning to `C=C[C@@H]1C[C@]1(NC(=O)[C@@H]1C[C@@H]2CN1C(=O)[C@H](C1(C)CCCCC1)NC(=O)OCCC/C=C/c1cccc3c1CN(C3)C(=O)O2)C(=O)NS(=O)(=O)C1CC1`, the IC50 in [1] is 4 nM; in data set [3], 38 nM. Besides, in data set [2], the concentration at 4 h turned out to be 1600 nM. Further, in [4], the Ki was 0.06 nM.
In the same order, the values of `C=C[C@@H]1C[C@]1(NC(=O)[C@@H]1C[C@@H]2CN1C(=O)[C@H](C(C)(C)C)NC(=O)OCCCCC/C=C/c1cccc3c1CN(C3)C(=O)O2)C(=O)NS(=O)(=O)C1CC1` are 3 nM, 23 nM, 140 nM and under 0.02 nM.
As to `C=C[C@@H]1C[C@]1(NC(=O)[C@@H]1C[C@@H]2CN1C(=O)[C@H](C(C)(C)C)NC(=O)OCCC/C=C/c1cccc3c1CCN(C3)C(=O)O2)C(=O)NS(=O)(=O)C1CC1`, the IC50 is 730 nM in [1] and 2900 nM in data set [3]. The compound further came in with a Ki in data set [4] of 8.3 nM.
The like results for `C=C[C@@H]1C[C@]1(NC(=O)[C@@H]1C[C@@H]2CN1C(=O)[C@H](C(C)(C)C)NC(=O)OCC/C=C/c1cccc3c1CN(C3)C(=O)O2)C(=O)NS(=O)(=O)C1CC1` were, in that order, 16 nM, 390 nM and 0.1 nM.
As to `C=C[C@@H]1C[C@]1(NC(=O)[C@@H]1C[C@@H]2CN1C(=O)[C@H](C(C)(C)C)NC(=O)OCCC/C=C/c1cccc(c1)CN(C)C(=O)O2)C(=O)NS(=O)(=O)C1CC1`, the IC50 in data set [1] was 28 nM; in data set [3], 42 nM. For the same compound, the concentration at 4 h in data set [2] was 450 nM. The same compound yielded a Ki in [4] of 0.14 nM.
Consider `C=C[C@@H]1C[C@]1(NC(=O)[C@@H]1C[C@@H]2CN1C(=O)[C@H](C(C)(C)C)NC(=O)OCCC/C=C/c1ccccc1CN(C)C(=O)O2)C(=O)NS(=O)(=O)C1CC1`, for which the IC50 turned out to be 98 nM in data set [1] and 610 nM in data set [3]. Also, the Ki in [4] came to 1.6 nM.
On to `C=C[C@@H]1C[C@]1(NC(=O)[C@@H]1C[C@@H]2CN1C(=O)[C@H](C(C)(C)C)NC(=O)OCCC/C=C/c1cccc3c1CN(C3)C(=O)O2)C(=O)NS(=O)(=O)C1CC1`, for which the IC50 stood at 7 nM in [1], 32 nM in data set [3] and 150 nM in [6]. Besides, the concentration at 4 h in data set [2] is 910 nM. The figures for the Ki in [5] and in data set [4] were 2.6 nM and 0.05 nM, respectively.
Consider `C=C[C@@H]1C[C@]1(NC(=O)[C@@H]1C[C@@H]2CN1C(=O)[C@H](C(C)(C)C)NC(=O)OCCC/C=C/c1cccc3c1CN(CC3)C(=O)O2)C(=O)NS(=O)(=O)C1CC1`, for which the IC50 in data set [1] turned out to be 26 nM; in data set [3] it was 140 nM. Further, the concentration at 4 h in [2] is 3500 nM. This compound showed a Ki in data set [4] of 0.15 nM.
As for `C=C[C@@H]1C[C@]1(NC(=O)[C@@H]1C[C@@H]2CN1C(=O)[C@H](C1CCCCC1)NC(=O)OCCC/C=C/c1cccc3c1CN(C3)C(=O)O2)C(=O)NS(=O)(=O)C1CC1`, the figures for the IC50 in data set [1] and in [3] were 3 nM and 24 nM, respectively. In data set [2], the concentration at 4 h came out at 2800 nM. This compound came in with a Ki in [4] of 0.02 nM.
In the same order, the values of `C=C[C@@H]1C[C@]1(NC(=O)[C@@H]1C[C@@H]2CN1C(=O)[C@H](CCCC)NC(=O)OCCC/C=C/c1cccc3c1CN(C3)C(=O)O2)C(=O)NS(=O)(=O)C1CC1` are 6 nM, 26 nM, 460 nM and 0.05 nM.
As to `C=C[C@@H]1C[C@]1(NC(=O)[C@@H]1C[C@@H]2CN1C(=O)[C@H](C1CCCC1)NC(=O)OCCC/C=C/c1cccc3c1CN(C3)C(=O)O2)C(=O)NS(=O)(=O)C1CC1`, the results for the IC50 in data set [1] and in data set [3] were 4 nM and 23 nM, respectively. The affinity in data set [4] corresponds to a Ki of 0.04 nM.
`C=C[C@@H]1C[C@]1(NC(=O)[C@@H]1C[C@@H]2CN1C(=O)[C@H](C(C)(C)C)NC(=O)OCCCC/C=C/c1cccc3c1CN(C3)C(=O)O2)C(=O)NS(=O)(=O)C1CC1`: the IC50 in [1] was 5 nM; in [3], 19 nM. Besides, the concentration at 4 h in [2] is 230 nM. This compound had a Ki in [4] of 0.03 nM.
`C=C[C@@H]1C[C@]1(NC(=O)[C@@H]1C[C@@H]2CN1C(=O)[C@H](C(C)(C)C)NC(=O)OCCCCCc1cccc3c1CN(C3)C(=O)O2)C(=O)NS(=O)(=O)C1CC1`: the figures for the IC50 in [1], in data set [3] and in data set [6] were 7 nM, 27 nM and 66 nM, respectively. For the same compound, the concentration at 4 h in data set [2] was 520 nM. In addition, the Ki in data set [5] was 0.9 nM; in data set [4], 0.04 nM.
`CC[C@@H]1C[C@]1(NC(=O)[C@@H]1C[C@@H]2CN1C(=O)[C@H](C(C)(C)C)NC(=O)OCCC/C=C/c1cccc3c1CN(C3)C(=O)O2)C(=O)NS(=O)(=O)C1CC1`: the half-maximal inhibitory concentration (IC50) in data set [1] is 29 nM; in [3], 110 nM; in data set [6] it was 720 nM. Also, the concentration at 4 h in data set [2] came out at 3800 nM. For the same compound, the Ki turned out to be 19 nM in data set [5] and 0.45 nM in data set [4].
With `CC[C@@H]1C[C@]1(NC(=O)[C@@H]1C[C@@H]2CN1C(=O)[C@H](C(C)(C)C)NC(=O)OCC(C)(C)CCCCc1cccc3c1CN(C3)C(=O)O2)C(=O)NS(=O)(=O)C1CC1` [VANIPREVIR], the AUC in data set [7] was 5.2 µM·h; in data set [10] it was 1.2 µM·h; in data set [11], 0.05 µM·h. Further, the concentration at 2 h in data set [8] was 3000 nM; in data set [13] it was 34000 nM. Further, the IC50 in data set [1] was 3 nM; in [3] it was 19 nM; in data set [6], 9 nM. Also, the concentration at 24 h was 500 nM in data set [9] and 400 nM in data set [12]. The concentration at 4 h in [2] was found to be 9900 nM. The Ki was 0.9 nM in data set [5] and 0.05 nM in [4].

As a reminder, the IC50 is the point on the concentration scale where inhibition reaches its midpoint. By Ki is commonly meant a measure of affinity in units of concentration, obtained from inhibition or displacement. Broadly, the AUC is concentration integrated over time.

The values above are taken from ChEMBL document CHEMBL1157609, “Discovery of vaniprevir (MK-7009), a macrocyclic hepatitis C virus NS3/4a protease inhibitor” (J Med Chem, 2010).
